# From PubChem BioAssay
# Sampled rows, rich in hits. Any-hit rate of the full collection: about 2.5%.
# EP2 modulator: modulators of human EP2 prostaglandin E2 receptor; EP2-expressing cells, cAMP HTRF FRET, PGE2 co-stimulation; induction, % at 25 µM; 260,000 compounds, 0.83% hits; AID 940;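 active = compounds whose cAMP rise, as percent of the full-agonist control response, exceeds 60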;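 also: rat C6 glioma line stably carrying human EP2 under a CMV promoter; the protocol text gives 20 µM as final concentration; 100% = response of wells given 1 µM PGE2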
# PfG6PD inh: PfG6PD (Plasmodium falciparum) enzyme inhibition | PfGluPho enzyme, NADPH resazurin-diaphorase fluorescence | inhibition, % at 20 µM | 350,000 compounds, 0.78% hits | AID 504690;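 active = inhibition reaching at least a set limit at 20 µM in the primary screen, cut at about 59% in these data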;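 also: 0% = DMSO wells with substrate and 100% = DMSO wells lacking glucose-6-phosphate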
# EP2 antag: blocks the human prostaglandin E2 receptor EP2; P43116; C6 glioma cells expressing human EP2, cAMP TR-FRET; cells stimulated with saturating PGE2; inhibition, % at 25 µM; 260,000 compounds, 0.52% hits; AID 1422;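 active = percent inhibition above 40 after rounding to a whole number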;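 also: rat C6 glioma host cells with rolipram phosphodiesterase inhibitor present; the protocol text gives 20 µM as final concentration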
# PHOSPHO1 inh: PHOSPHO1 (human) inhibition. AID 1565. recombinant PHOSPHO1, absorbance phosphatase assay. 290,000 compounds, 1.1% hits. Q8TCT1. inhibition, % at 13.3 µM; in the data active = inhibition above about 60%
# HKDC1 inh: HKDC1 (human) hexokinase inhibition. Q2TB90. recombinant HKDC1, G6PDH/diaphorase resazurin coupled fluorescence. inhibition, % at 20 µM. 340,000 compounds, 0.16% hits. AID 493160;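 active = inhibition above about 35% when tested at 20 µM, limit read from the data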;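 also: plate controls were DMSO wells with enzyme for no effect and DMSO wells lacking enzyme for full effect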
# Target sequence (Q2TB90 whole entry, looked up): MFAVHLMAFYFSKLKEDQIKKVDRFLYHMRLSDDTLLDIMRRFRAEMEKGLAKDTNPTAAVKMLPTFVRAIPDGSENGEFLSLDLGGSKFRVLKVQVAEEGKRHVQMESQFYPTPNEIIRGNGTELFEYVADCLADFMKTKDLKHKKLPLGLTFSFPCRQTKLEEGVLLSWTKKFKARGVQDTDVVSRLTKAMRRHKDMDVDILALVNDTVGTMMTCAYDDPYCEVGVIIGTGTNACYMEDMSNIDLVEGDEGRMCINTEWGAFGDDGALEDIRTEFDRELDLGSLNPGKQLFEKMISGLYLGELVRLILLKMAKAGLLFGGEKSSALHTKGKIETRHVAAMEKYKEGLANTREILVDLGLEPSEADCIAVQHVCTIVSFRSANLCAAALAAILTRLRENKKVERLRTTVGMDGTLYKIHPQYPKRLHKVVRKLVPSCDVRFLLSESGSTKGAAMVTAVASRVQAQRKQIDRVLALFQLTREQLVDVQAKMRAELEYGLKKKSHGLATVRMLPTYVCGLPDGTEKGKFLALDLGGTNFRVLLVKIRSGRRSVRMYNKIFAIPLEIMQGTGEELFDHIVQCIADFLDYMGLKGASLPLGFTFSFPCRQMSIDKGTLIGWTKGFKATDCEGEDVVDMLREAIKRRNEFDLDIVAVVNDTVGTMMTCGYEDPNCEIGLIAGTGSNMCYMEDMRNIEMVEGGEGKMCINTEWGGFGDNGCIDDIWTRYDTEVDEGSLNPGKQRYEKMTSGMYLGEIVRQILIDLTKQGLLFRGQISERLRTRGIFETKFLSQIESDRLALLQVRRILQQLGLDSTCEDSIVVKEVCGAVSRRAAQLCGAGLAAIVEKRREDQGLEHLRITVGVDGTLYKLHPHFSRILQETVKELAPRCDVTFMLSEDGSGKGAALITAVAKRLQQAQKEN
#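 Incubation: 90 min at room temperature in dark / Material: recombinant HKDC1 (HK5) hexokinase enzyme, produced in-house / Quantity: enzyme 5 µg/mL final / Compound: one dose of 20 µM, 1% DMSO / Reagent: glucose and ATP substrates / Buffer or medium: Tris pH 8.0 buffer with MgCl2, Tween-20, BSA, BME / Technique: resorufin fluorescence at 613 nm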
# Tb hexokinase: T. brucei hexokinase 1 inhibition; recombinant TbHK1, G6PDH-coupled NADH A340; inhibition, % at 10 µM; 220,000 compounds, 0.11% hits; AID 1430;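 active = inhibition of 50% or more in the single-dose primary screen; inactive = inhibition below 50%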
# Active calls of the source: *; . = not tested or not shown.
SMILES,EP2 modulator,PfG6PD inh,EP2 antag,PHOSPHO1 inh,HKDC1 inh,Tb hexokinase
CCOc1ccc(C2C(C#N)=C(N)OC3=C2C(=O)CCC3)cc1OC (stereo not drawn),-21.1,.,12.5,.,.,.
CCCCNc1nc(N)nc(-c2cc(Cl)ccc2O)n1,64.4*,11.2,9.3,-2.7,12.4,-4.4
COc1ccc(/C=C2\CCC(C3CCCC3)C2=O)cc1 (stereo not drawn),.,1.1,.,13.4,2.0,.
COc1ccc(NC(=S)N2C3CCCC2CC(NC(=O)C2CC2)C3)c(OC)c1 (stereo not drawn),30.2,.,8.6,.,.,.
CCOc1ccc2nc(NC(=O)Nc3ccccc3)sc2c1,-1.6,18.8,7.4,-4.4,-2.7,-1.1
COC(=O)C(=O)Nc1nnc(-c2ccccc2Cl)s1,-4.3,.,11.1,.,.,.
CCOC(=O)c1c(-c2ccc(F)cc2)csc1NC(=O)CCN1CCOCC1,39.1,0.1,6.4,-3.9,3.0,-8.9
Cc1cc(C)n(-c2ccc(Cl)c(C(=O)Nc3ccc(-c4nnc5n4CCCCC5)cc3)n2)n1,10.3,-4.0,6.9,62.5*,5.2,-8.5
CC(=O)c1ccc(S(=O)(=O)N2CCCCCC2)cc1,-26.9,.,94.5*,.,.,.
CCN1CCN(c2ccc(NC(=O)c3ccc(OC)cc3)cc2)CC1,-32.5,.,16.2,.,.,.
NC(=O)CC(NC(=O)c1ccccc1)c1ccc(NCc2ccc(F)cc2)c([N+](=O)[O-])c1 (stereo not drawn),-33.7,-2.3,15.4,34.3,-0.7,12.5
O=C(NC1CCCCC1)NC1CCN(C(=S)NCc2ccco2)CC1,-23.7,-0.1,10.6,81.6*,-5.9,-1.4
COc1cccc(OC)c1C(=O)Nc1cccc(-n2cnnn2)c1,.,-21.6,.,72.5*,-3.0,.
CCOC(=O)CSc1nnc(-c2ccc(Cl)cc2)o1,50.7,.,12.8,.,.,.
COc1ccc(-c2n[nH]c(=S)n2Cc2ccco2)cc1,11.0,36.3,9.6,101.6*,-12.0,-8.2
O=C(O)CCCn1cc(NC(=O)c2cc(F)c(F)cc2Cl)cn1,60.8*,9.7,11.0,46.6,1.2,1.1
CN1c2ncccc2C(=O)NC12CCN(C(=O)CCc1nc3ccccc3s1)CC2,5.4,.,.,.,.,.
Cc1cc2nc(CCN(Cc3cccnc3)C(=S)Nc3ccccc3)[nH]c2cc1C,-29.7,30.3,34.9,92.5*,-3.6,-9.8
Cc1cc(C)c2cc(CN(Cc3cccs3)Cc3nnnn3CCc3ccccc3)c(=O)[nH]c2c1,63.2*,.,10.0,.,.,.
O=C(N/N=C/c1ccc(OC(=O)c2ccc([N+](=O)[O-])cc2)cc1)c1cccnc1,.,-6.2,.,62.8*,7.1,.
CC1(NC(=S)Nc2ccc3ccccc3c2)CCS(=O)(=O)C1 (stereo not drawn),-33.1,6.6,9.0,1.5,4.5,-12.8
CCC(C)(C)n1nnnc1C(c1cc2cc(C)ccc2[nH]c1=O)N1CCCC2(CCCCC2)C1 (stereo not drawn),-5.4,.,5.0,.,.,.
O=C1CCCC2=C1C(c1ccc(Br)cc1)c1c([nH]c(=S)[nH]c1=O)N2 (stereo not drawn),22.4,48.0,9.9,38.2,2.4,-6.3
O=C(Nc1ccc(CN2CCOCC2)cc1)c1ccc(-c2cc(Cl)ccc2Cl)o1,-39.3,6.2,59.2*,7.8,0.2,-41.6
CC1=C(CC[C@H](C)CO)O[C@@H]2C[C@@H]3[C@H]4CC[C@H]5C[C@@H](O)CC[C@]5(C)[C@@H]4CC(=O)[C@@]3(C)[C@H]12,24.1,.,64.7*,.,.,.
SMILES,EP2 modulator,PfG6PD inh,EP2 antag,PHOSPHO1 inh,HKDC1 inh,Tb hexokinase
CCOC(=O)c1cc(S(=O)(=O)NCc2ccc3c(c2)OCO3)cn1C,.,-3.0,.,61.6*,-7.0,.
O=C(c1c(F)cccc1F)N1CCCC(c2nc(-c3ccc(F)cc3)no2)C1 (stereo not drawn),.,-4.1,.,61.5*,-4.6,.
COc1cccc(-n2c(C)nnc2SCC(N)=O)c1,-4.3,.,7.2,.,.,.
O=C1/C(=C/c2ccc(N3CCOCC3)o2)SC(=Nc2ccccc2)N1CCc1c[nH]c2ccccc12,25.3,76.9*,11.9,13.7,10.3,-13.1
COC(=O)c1ccccc1NC(=O)C12CC3CC(C1)CC(n1cnc(Cl)n1)(C3)C2,62.2*,0.3,12.3,7.4,-0.3,-0.3
Cc1nc2ccc(-c3ccccc3)cc2o1,8.7,0.3,10.9,79.2*,-3.3,-3.8
CCCn1c(SCC)nc2c1c(=O)[nH]c(=O)n2C,31.7,.,8.4,.,.,.
COc1cc(CNCCc2ccccc2)cc(Br)c1OCC(=O)Nc1ccccc1C,-41.7,-9.4,32.0,66.2*,-0.3,13.1
CCC(C)Sc1nc2c(c(=O)[nH]c(=O)n2C)n1Cc1ccc(Cl)cc1 (stereo not drawn),51.2,8.4,6.9,1.7,0.0,4.7
CCc1ccc(NC(=S)Nc2ccc(S(=O)(=O)Nc3ncccn3)cc2)cc1,2.2,-8.3,1.5,34.2,-3.5,12.5
CCOC(=O)c1c(NC(=O)CSc2nnc3c(C)cc4ccccc4n23)sc(C(C)=O)c1C,25.6,.,7.0,.,.,.
COC(=O)CSc1n[nH]c(=S)s1,29.8,7.0,2.8,4.7,1.4,-4.5
CCC(c1nnnn1CCOC)N(Cc1cc2cc(C)c(C)cc2[nH]c1=O)CC1CCCO1 (stereo not drawn),16.7,-3.8,2.1,75.5*,1.3,-24.0
Cc1ccccc1-n1c(SCC(=O)c2cc(C)n(C)c2C)nnc1-c1ccncc1,-4.7,9.6,6.9,93.4*,-0.9,12.4
CCOC(=O)c1c2c(c(=S)n(-c3ccccc3)c1N)CCC2,52.7,3.2,7.9,45.0,4.5,-7.4
Cc1ccc(-c2cnc(SCC(=O)N3CCCc4ccccc43)n2C)cc1,-25.1,-0.2,14.3,76.8*,2.2,4.4
COc1ccccc1NC(=O)c1sc(NC(=O)Cc2ccccc2)c(C#N)c1C,15.1,.,10.0,.,.,.
COC(=O)c1ccc(NC(=O)c2snnc2-c2ccccc2)cc1,-37.2,-6.3,5.7,61.0*,9.5,-3.8
COc1cc2c(cc1CCNS(=O)(=O)c1ccc3c(c1)oc(=O)n3C)CCC2,-79.7,.,6.8,.,.,.
CCOC(=O)c1cc2sccc2n1Cc1cccc(F)c1,85.4*,.,9.4,.,.,.
CCN(CC)C(=O)CSc1nnc2sc3ccccc3n12,2.0,4.6,7.7,62.1*,-10.4,3.6
N#CC1=C(N)SC(N)=C(C#N)C1c1c(Cl)cccc1Cl,-14.4,40.5,13.7,81.6*,8.4,22.6
C=CCn1c(=NC(=O)C2COc3ccccc3O2)sc2cc(S(N)(=O)=O)ccc21 (stereo not drawn),-12.7,-5.7,17.0,-7.8,-1.5,4.0
CCOC(=O)c1c(-c2ccc(C)cc2)csc1NC(=O)COC,81.5*,.,1.8,.,.,.
Cc1sc(NC(=O)CSc2ncnc3sc4c(c23)CCC4)c(C#N)c1C,27.2,.,9.1,.,.,.
COc1ccc(NC(=S)NNC(=O)Cn2nc([N+](=O)[O-])cc2C)cc1,12.8,-20.5,10.9,79.2*,12.1,7.9
Cc1nc(-c2cccc(NC(=O)COc3ccc(Cl)cc3)c2)cs1,.,4.1,.,65.8*,8.0,.
CCCCSc1nnc2c(n1)OC(C(=O)c1ccccc1)Nc1ccccc1-2 (stereo not drawn),-39.9,.,.,90.2*,.,-3.6
